Measurements as given in ChEMBL document CHEMBL4038323, “Discovery and Kinetic Profiling of 7-Aryl-1,2,4-triazolo[4,3-a]pyridines: Positive Allosteric Modulators of the Metabotropic Glutamate Receptor 2” (J Med Chem, 2017).
Active and inactive are the calls of the source. The rule behind the calls is not given here.

What was measured:
CHO-K1 = assay: Effect on cellular impedance in CHOK1 cells up to 1 uM measured for 20 mins with 15 sec time interval followed by 40 mins with 5 mins time interval and subsequently measured with 15 mins time interval by RTCA; type: functional, cell-based; conditions: Cricetulus griseus
Outline: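 xCELLigence impedance used 40,000 cells/well of wild-type CHO-K1 or CHO-K1_hmGlu2, rested 30 min at room temperature, then 18 h at 37°C, 5% CO2. Cells got 100 nM or 1 µM compound. Reads: every 15 s for 20 min, 5 min for 40 min, then 15 min. Baseline-corrected; three repeats in duplicate.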

[1] = biological target: Metabotropic glutamate receptor 7 (Homo sapiens) (UniProt Q14831); assay: Antagonist activity at human metabotropic glutamate receptor 7 expressed in HEK293 cells assessed as inhibition of glutamate-induced Ca2+ internalization after 1 hr by fluo-4-AM dye based fluorescence assay; type: functional, cell-based
[2] = biological target: Metabotropic glutamate receptor 8 (Homo sapiens) (UniProt O00222); assay: Agonist activity at human metabotropic glutamate receptor 8 expressed in HEK293 cells assessed as induction of Ca2+ internalization after 1 hr by fluo-4-AM dye based fluorescence assay; type: functional, cell-based
[3] = biological target: Metabotropic glutamate receptor 3 (Homo sapiens) (UniProt Q14832); assay: Antagonist activity at human metabotropic glutamate receptor 3 expressed in HEK293 cells assessed as inhibition of glutamate-induced Ca2+ internalization after 1 hr by fluo-4-AM dye based fluorescence assay; type: functional, cell-based
[4] = biological target: Metabotropic glutamate receptor 5 (Homo sapiens) (UniProt P41594); assay: Antagonist activity at human metabotropic glutamate receptor 5 expressed in HEK293 cells assessed as inhibition of glutamate-induced Ca2+ internalization after 1 hr by fluo-4-AM dye based fluorescence assay; type: functional, cell-based
[5] = biological target: Metabotropic glutamate receptor 1 (Homo sapiens) (UniProt Q13255); assay: Agonist activity at human metabotropic glutamate receptor 1 expressed in HEK293 cells assessed as induction of Ca2+ internalization after 1 hr by fluo-4-AM dye based fluorescence assay; type: functional, cell-based
[6] = biological target: Metabotropic glutamate receptor 7 (Homo sapiens) (UniProt Q14831); assay: Agonist activity at human metabotropic glutamate receptor 7 expressed in HEK293 cells assessed as induction of Ca2+ internalization after 1 hr by fluo-4-AM dye based fluorescence assay; type: functional, cell-based
[7] = biological target: T1, Metabotropic glutamate receptor 2 (Homo sapiens, UniProt Q14416); assay: Displacement of [3H]JNJ-46281222 from human metabotropic glutamate receptor 2 expressed in CHOK1 cell membranes assessed as association rate constant measured every 30 sec for 120 mins by scintillation proximity assay
Outline: (§1)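 For the SPA competition association, CHO-K1_hmGlu2 membranes (20 µg) were pre-coupled 30 min to WGA SPA beads, then mixed with 6 nM [3H]JNJ-46281222, competitor and 1 mM glutamate. Counts were read every 30 s for 120 min at 28°C.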

[8] = biological target: Metabotropic glutamate receptor 5 (Homo sapiens) (UniProt P41594); assay: Agonist activity at human metabotropic glutamate receptor 5 expressed in HEK293 cells assessed as induction of Ca2+ internalization after 1 hr by fluo-4-AM dye based fluorescence assay; type: functional, cell-based
[9] = biological target: T1, Metabotropic glutamate receptor 2; assay: Displacement of [3H]JNJ-46281222 from human metabotropic glutamate receptor 2 expressed in CHOK1 cell membranes assessed as residence time measured every 30 sec for 120 mins by scintillation proximity assay; outline: as §1
[10] = biological target: Metabotropic glutamate receptor 5 (Homo sapiens) (UniProt P41594); assay: Positive allosteric modulation of human metabotropic glutamate receptor 5 expressed in HEK293 cells assessed as induction of Ca2+ […] after 1 hr in the presence of glutamate by fluo-4-AM dye based fluorescence assay; type: functional, cell-based
[11] = biological target: Metabotropic glutamate receptor 3 (Homo sapiens) (UniProt Q14832); assay: Agonist activity at human metabotropic glutamate receptor 3 expressed in HEK293 cells assessed as induction of Ca2+ internalization after 1 hr by fluo-4-AM dye based fluorescence assay; type: functional, cell-based
[12] = biological target: Metabotropic glutamate receptor 6 (Rattus norvegicus) (UniProt P35349); assay: Antagonist activity at rat metabotropic glutamate receptor 6 expressed in CHO cell membranes assessed as inhibition of glutamate-induced [35S]GTPgammaS binding preincubated for 30 mins followed by [35S]GTPgammaS addition measured after 30 mins by Topcount scintillation counting method; type: functional
[13] = biological target: Metabotropic glutamate receptor 8 (Homo sapiens) (UniProt O00222); assay: Antagonist activity at human metabotropic glutamate receptor 8 expressed in HEK293 cells assessed as inhibition of glutamate-induced Ca2+ internalization after 1 hr by fluo-4-AM dye based fluorescence assay; type: functional, cell-based
[14] = biological target: T1, Metabotropic glutamate receptor 2; assay: Positive allosteric modulation of human metabotropic glutamate receptor 2 expressed in CHOK1 cell membranes assessed as increase in glutamate-induced [35S]GTPgammaS binding preincubated for 30 mins followed by [35S]GTPgammaS addition measured after 30 mins by Topcount scintillation counting method; type: functional
[15] = biological target: Metabotropic glutamate receptor 6 (Rattus norvegicus) (UniProt P35349); assay: Agonist activity at rat metabotropic glutamate receptor 6 expressed in CHO cell membranes assessed as increase in [35S]GTPgammaS binding preincubated for 30 mins followed by [35S]GTPgammaS addition measured after 30 mins by Topcount scintillation counting method; type: functional
[16] = biological target: Metabotropic glutamate receptor 1 (Homo sapiens) (UniProt Q13255); assay: Antagonist activity at human metabotropic glutamate receptor 1 expressed in HEK293 cells assessed as inhibition of glutamate-induced Ca2+ internalization after 1 hr by fluo-4-AM dye based fluorescence assay; type: functional, cell-based
[17] = biological target: Metabotropic glutamate receptor 4 (Homo sapiens) (UniProt Q14833); assay: Agonist activity at human metabotropic glutamate receptor 4 assessed as increase in [35S]GTPgammaS binding preincubated for 30 mins followed by [35S]GTPgammaS addition measured after 30 mins by Topcount scintillation counting method; type: functional
[18] = biological target: T1, Metabotropic glutamate receptor 2; assay: Displacement of [3H]-JNJ46281222 from human metabotropic glutamate receptor 2 expressed in CHOK1 cell membranes after 60 mins by microbeta counting analysis
[19] = biological target: Metabotropic glutamate receptor 4 (Homo sapiens) (UniProt Q14833); assay: Antagonist activity at human metabotropic glutamate receptor 4 assessed as inhibition of glutamate-induced [35S]GTPgammaS binding preincubated for 30 mins followed by [35S]GTPgammaS addition measured after 30 mins by Topcount scintillation counting method; type: functional
[20] = biological target: T1, Metabotropic glutamate receptor 2; assay: Binding affinity to human metabotropic glutamate receptor 2 expressed in CHOK1 cell membranes by scintillation proximity assay
[21] = biological target: T1, Metabotropic glutamate receptor 2; assay: Displacement of [3H]JNJ-46281222 from human metabotropic glutamate receptor 2 expressed in CHOK1 cell membranes assessed as dissociation rate constant measured every 30 sec for 120 mins by scintillation proximity assay; outline: as §1
[22] = biological target: T1, Metabotropic glutamate receptor 2; assay: Displacement of [3H]-JNJ46281222 from human metabotropic glutamate receptor 2 expressed in CHOK1 cell membranes after 60 mins by liquid scintillation counting method
[23] = biological target: T1, Metabotropic glutamate receptor 2; assay: Positive allosteric modulation of human metabotropic glutamate receptor 2 expressed in CHOK1 cells assessed as cellular impedance at 600 nM incubated for 5mins followed by compound washout in presence of endogenous glutamate levels by RTCA; type: cell-based
[24] = biological target: T1, Metabotropic glutamate receptor 2; assay: Positive allosteric modulation of human metabotropic glutamate receptor 2 expressed in CHOK1 cells assessed as cellular impedance response by label-free xCELLigence assay
[25] = biological target: T1, Metabotropic glutamate receptor 2; assay: Positive allosteric modulation of human metabotropic glutamate receptor 2 expressed in CHOK1 cells assessed as cellular impedance measured for 20 mins with 15 sec time interval followed by 40 mins with 5 mins time interval and subsequently measured with 15 mins time interval in presence of endogenous glutamate levels by RTCA; type: cell-based
Outline: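 Whole-cell impedance (Cell Index) in CHO-K1_hmGlu2 cells, 40,000/well, 18 h at 37°C before compound addition. Endogenous glutamate was about 90 µM. […] Three experiments in duplicate.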

[26] = biological target: T1, Metabotropic glutamate receptor 2; assay: Positive allosteric modulation of human metabotropic glutamate receptor 2 expressed in CHOK1 cells assessed as cellular impedance at 200 nM incubated for 5mins followed by compound washout in presence of endogenous glutamate levels by RTCA; type: cell-based
Rattus norvegicus [27] = assay: Effect on total sleep in Sprague-Dawley rat at 1 to 10 mg/kg, po measured for 2 hrs; type: ADME, organism-based; conditions: in vivo
Rattus norvegicus [28] = assay: In vivo positive allosteric modulation of metabotropic glutamate receptor 2 in Sprague-Dawley rat assessed as reduction in REM at 10 mg/kg, po measured for 24 consecutive 5 mins period; type: functional, organism-based
Outline: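 Sprague-Dawley rats (n=8 per group) received single oral doses of 1, 3 or 10 mg/kg or 20% CD vehicle. REM sleep was scored in 24 consecutive 5-min bins over the first 2 h. Comparison was by mixed-model ANOVA.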

Brain = assay: Unbound concentration in Sprague-Dawley rat brain at 10 mg/kg, po measured after 1 hr; type: ADME, organism-based; conditions: in vivo
[29] = biological target: T1, Metabotropic glutamate receptor 2; assay: Positive allosteric modulation of human metabotropic glutamate receptor 2 expressed in CHOK1 cells assessed as cellular impedance at 60 nM incubated for 5mins followed by compound washout in presence of endogenous glutamate levels by RTCA; type: cell-based

Metabotropic glutamate receptor 3 (Homo sapiens), sequence (Q14832 23-879 limits assumed): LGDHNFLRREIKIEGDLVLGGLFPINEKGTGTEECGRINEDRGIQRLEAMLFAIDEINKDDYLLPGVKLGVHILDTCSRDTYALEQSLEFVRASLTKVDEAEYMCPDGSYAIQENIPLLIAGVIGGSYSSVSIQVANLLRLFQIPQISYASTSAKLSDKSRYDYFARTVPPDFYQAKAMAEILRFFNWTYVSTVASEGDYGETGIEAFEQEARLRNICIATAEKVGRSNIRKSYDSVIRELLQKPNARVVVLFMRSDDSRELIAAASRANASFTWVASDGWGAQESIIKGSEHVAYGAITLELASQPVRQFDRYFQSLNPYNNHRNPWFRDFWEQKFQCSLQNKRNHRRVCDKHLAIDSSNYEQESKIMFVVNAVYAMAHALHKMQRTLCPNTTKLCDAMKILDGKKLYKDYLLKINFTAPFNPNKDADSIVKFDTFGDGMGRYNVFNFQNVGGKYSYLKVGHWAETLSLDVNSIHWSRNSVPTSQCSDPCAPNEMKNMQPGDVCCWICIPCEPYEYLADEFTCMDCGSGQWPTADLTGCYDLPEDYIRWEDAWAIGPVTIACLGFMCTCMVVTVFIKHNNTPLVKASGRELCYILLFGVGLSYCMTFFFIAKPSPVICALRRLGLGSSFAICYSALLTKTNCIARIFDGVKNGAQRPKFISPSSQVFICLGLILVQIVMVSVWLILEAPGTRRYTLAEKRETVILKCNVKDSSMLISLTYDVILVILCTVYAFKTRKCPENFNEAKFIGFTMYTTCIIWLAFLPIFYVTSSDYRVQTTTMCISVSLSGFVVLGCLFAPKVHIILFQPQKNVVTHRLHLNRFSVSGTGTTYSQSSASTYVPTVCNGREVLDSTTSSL
Metabotropic glutamate receptor 1 (Homo sapiens), sequence (Q13255 19-1194 limits assumed): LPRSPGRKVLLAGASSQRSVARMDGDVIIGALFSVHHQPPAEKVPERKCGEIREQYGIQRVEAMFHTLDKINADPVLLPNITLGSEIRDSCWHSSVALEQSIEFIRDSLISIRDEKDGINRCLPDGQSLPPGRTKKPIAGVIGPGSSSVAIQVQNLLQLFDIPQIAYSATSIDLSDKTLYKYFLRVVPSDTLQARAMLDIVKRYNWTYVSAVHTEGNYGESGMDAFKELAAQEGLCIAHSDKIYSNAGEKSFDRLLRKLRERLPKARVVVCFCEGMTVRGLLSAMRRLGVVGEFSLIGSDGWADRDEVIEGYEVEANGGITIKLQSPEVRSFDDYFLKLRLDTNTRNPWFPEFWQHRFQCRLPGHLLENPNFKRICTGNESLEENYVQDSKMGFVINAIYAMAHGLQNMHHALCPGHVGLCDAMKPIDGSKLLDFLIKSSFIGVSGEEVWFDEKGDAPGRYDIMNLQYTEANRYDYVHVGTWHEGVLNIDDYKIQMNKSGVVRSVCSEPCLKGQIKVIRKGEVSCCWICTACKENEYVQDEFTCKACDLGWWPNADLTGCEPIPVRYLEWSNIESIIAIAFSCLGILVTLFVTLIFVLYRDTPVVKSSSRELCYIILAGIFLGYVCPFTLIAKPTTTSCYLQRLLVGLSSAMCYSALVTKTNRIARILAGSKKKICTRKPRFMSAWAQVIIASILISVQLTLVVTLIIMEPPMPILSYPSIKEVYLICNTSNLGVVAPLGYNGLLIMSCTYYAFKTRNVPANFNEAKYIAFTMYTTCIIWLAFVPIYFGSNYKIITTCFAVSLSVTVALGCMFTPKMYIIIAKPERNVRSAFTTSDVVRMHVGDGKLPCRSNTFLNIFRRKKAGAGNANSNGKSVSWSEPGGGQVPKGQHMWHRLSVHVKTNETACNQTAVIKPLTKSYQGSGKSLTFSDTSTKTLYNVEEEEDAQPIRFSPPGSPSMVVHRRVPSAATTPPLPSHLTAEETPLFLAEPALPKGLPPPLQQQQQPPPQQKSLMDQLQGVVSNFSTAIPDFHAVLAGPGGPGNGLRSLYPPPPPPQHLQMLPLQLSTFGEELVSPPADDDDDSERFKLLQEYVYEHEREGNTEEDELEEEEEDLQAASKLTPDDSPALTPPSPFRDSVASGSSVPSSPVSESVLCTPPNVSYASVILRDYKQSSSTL
Metabotropic glutamate receptor 5 (Homo sapiens), sequence (P41594 21-1212 limits assumed): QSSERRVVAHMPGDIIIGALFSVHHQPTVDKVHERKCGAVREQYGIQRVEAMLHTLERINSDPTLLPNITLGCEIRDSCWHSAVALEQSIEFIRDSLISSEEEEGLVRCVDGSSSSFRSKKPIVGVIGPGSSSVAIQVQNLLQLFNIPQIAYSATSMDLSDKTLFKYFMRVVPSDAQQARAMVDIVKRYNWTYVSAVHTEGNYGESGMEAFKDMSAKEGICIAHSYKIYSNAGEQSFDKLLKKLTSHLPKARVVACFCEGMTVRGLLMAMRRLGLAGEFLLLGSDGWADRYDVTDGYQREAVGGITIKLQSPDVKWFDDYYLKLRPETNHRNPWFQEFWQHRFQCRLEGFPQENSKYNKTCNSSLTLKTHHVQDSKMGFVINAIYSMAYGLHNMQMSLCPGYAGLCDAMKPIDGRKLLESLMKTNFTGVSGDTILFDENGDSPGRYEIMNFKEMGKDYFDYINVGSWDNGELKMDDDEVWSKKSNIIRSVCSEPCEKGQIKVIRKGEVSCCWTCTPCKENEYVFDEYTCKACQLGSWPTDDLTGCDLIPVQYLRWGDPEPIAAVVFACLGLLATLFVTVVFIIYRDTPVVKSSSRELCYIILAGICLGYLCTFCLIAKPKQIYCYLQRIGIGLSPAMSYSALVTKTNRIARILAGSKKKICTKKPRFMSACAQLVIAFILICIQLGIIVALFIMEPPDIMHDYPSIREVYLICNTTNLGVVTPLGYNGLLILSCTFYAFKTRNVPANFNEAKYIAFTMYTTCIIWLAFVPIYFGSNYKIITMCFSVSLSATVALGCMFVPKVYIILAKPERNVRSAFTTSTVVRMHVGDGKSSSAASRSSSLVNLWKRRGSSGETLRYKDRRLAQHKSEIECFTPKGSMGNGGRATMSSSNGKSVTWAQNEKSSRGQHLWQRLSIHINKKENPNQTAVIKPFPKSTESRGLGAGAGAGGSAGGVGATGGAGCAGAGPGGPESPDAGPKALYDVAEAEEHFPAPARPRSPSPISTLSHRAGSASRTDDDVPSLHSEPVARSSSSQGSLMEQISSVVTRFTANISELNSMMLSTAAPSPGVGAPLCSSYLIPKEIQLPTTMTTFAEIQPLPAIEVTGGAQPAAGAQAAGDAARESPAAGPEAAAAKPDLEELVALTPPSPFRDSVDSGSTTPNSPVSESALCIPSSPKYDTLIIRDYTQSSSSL
Metabotropic glutamate receptor 6 (Rattus norvegicus), sequence (P35349 whole entry): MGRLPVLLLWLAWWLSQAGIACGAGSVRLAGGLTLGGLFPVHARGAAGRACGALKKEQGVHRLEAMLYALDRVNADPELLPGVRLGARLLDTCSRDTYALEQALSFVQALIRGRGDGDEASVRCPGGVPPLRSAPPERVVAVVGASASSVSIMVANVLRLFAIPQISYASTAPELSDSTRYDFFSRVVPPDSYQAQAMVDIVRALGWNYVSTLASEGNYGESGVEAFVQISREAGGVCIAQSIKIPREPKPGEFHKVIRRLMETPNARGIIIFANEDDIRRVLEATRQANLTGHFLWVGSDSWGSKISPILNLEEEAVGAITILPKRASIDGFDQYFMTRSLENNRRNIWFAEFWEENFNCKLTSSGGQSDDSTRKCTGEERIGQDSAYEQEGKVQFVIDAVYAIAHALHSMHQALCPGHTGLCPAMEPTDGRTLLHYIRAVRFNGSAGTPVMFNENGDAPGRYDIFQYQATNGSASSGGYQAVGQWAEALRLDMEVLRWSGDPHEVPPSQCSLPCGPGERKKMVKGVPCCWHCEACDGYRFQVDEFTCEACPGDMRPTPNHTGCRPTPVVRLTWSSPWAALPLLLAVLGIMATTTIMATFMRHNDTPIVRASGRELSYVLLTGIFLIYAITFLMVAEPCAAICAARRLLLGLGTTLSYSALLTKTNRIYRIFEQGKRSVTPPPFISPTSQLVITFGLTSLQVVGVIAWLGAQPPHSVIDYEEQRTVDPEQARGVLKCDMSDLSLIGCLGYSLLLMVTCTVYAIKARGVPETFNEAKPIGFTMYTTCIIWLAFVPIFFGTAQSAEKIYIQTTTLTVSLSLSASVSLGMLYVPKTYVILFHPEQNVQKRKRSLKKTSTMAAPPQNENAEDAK
Metabotropic glutamate receptor 7 (Homo sapiens), sequence (Q14831 whole entry): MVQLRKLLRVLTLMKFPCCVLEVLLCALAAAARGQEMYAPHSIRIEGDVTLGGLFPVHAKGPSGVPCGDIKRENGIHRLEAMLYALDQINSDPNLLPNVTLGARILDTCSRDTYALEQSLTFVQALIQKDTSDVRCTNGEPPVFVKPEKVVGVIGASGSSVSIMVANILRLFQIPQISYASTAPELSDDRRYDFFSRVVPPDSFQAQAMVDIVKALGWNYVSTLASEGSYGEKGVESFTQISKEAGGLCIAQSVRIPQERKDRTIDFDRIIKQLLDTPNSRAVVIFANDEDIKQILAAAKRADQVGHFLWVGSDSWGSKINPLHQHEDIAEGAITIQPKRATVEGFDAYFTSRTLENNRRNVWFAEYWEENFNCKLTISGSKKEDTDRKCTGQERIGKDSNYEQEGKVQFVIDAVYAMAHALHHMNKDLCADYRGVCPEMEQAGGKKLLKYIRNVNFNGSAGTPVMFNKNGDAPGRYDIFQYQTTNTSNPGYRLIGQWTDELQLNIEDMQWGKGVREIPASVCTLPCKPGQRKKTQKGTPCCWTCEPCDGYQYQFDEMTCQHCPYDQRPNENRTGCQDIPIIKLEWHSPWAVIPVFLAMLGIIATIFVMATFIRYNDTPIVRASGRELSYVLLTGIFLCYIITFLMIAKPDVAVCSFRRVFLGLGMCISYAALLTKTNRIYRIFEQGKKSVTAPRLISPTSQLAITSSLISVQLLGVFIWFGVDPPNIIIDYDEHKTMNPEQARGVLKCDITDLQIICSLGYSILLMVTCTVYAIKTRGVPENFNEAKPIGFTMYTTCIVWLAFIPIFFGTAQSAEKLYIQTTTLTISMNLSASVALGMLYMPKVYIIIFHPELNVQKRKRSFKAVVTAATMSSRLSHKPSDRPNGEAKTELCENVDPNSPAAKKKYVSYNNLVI

Row | SMILES | inhibition [1] | Activity [2] | inhibition [3] | inhibition [4] | Activity [5] | Activity [6] | K [7] | Activity [8] | TIME [9] | Activity [10] | Activity [11] | inhibition [12] | inhibition [13] | EC50 [14] | Activity [15] | inhibition [16] | Activity [17] | Ki [18] | Kd [20] | K [21] | further results
1 | FC(F)(F)c1c(CN2CCC(c3ccccc3)CC2)ccn2c(CC3CC3)nnc12 |  |  |  |  |  |  |  |  |  |  |  |  |  |  |  |  |  |  |  |  | Activity (CHO-K1): inactive
2 | Fc1cc(-c2ccn3c(CC4CC4)nnc3c2Cl)ccc1NC1CC1 | inactive | inactive | inactive | inactive | inactive | inactive | 4.8 ×10⁶ /M/min | inactive | 0.273 h | inactive | inactive | inactive | inactive | 63.1 nM | inactive | inactive | inactive | 10.2 nM | 12.7 nM | 0.061 min⁻¹ | inhibition [19]: inactive
3 | CC(C)C(=O)c1ccc(OCc2ccc(CNC(=O)c3cn(C)cn3)cc2)c(C(F)(F)F)c1O |  |  |  |  |  |  | 1.2 ×10⁶ /M/min |  | 0.14 h |  |  |  |  | 107 nM |  |  |  |  | 100 nM | 0.12 min⁻¹ | Ki [22]: 79.4 nM
4 | O[C@H]1CC[C@H](Nc2ccc(-c3ccn4c(CC(F)(F)F)nnc4c3Cl)cc2Cl)CC1 | inactive | inactive | inactive | inactive | inactive | inactive | 6.7 ×10⁶ /M/min | inactive | 0.227 h | inactive | inactive | inactive | inactive | 41.7 nM | inactive | inactive | inactive | 6.03 nM | 10.8 nM | 0.074 min⁻¹ | inhibition [19]: inactive
5 | Cc1ccc(Oc2ccc(-c3ccn4c(CC5CC5)nnc4c3Cl)cc2Cl)c(C)n1 | inactive | inactive | inactive | inactive | inactive | inactive | 6.2 ×10⁷ /M/min | inactive | 0.272 h | inactive | inactive | inactive | inactive | 12.3 nM | inactive | inactive | inactive | 6.03 nM | 1 nM | 0.061 min⁻¹ | inhibition [19]: inactive
6 | N#Cc1c(N2CCC(c3ccccc3)CC2)ccn(CC2CC2)c1=O |  |  |  |  |  |  | 1.7 ×10⁶ /M/min |  | 0.185 h |  |  |  |  | 79.4 nM |  |  |  |  | 51 nM | 0.09 min⁻¹ | Ki [22]: 26.3 nM
7 | FC(F)(F)c1c(-c2ccc(OC3CCOCC3)c(Cl)c2)ccn2c(CC3CC3)nnc12 | inactive | inactive | inactive | inactive | inactive | inactive | 2 ×10⁷ /M/min | inactive | 0.0683 h | inactive | inactive | inactive | inactive | 38 nM | inactive | inactive | inactive | 5.25 nM | 12.3 nM | 0.241 min⁻¹ | Activity [23]: inactive; EC80 [24]: 600 nM; EC50 [25]: 89.1 nM; inhibition [19]: inactive
8 | FC(F)(F)c1c(-c2ccc(NC3CCOCC3)c(Cl)c2)ccn2c(CC3CC3)nnc12 |  |  |  |  |  |  | 1.8 ×10⁷ /M/min |  | 0.25 h |  |  |  |  | 18.6 nM |  |  |  | 5.01 nM | 3.8 nM | 0.067 min⁻¹ | EC80 [24]: 200 nM; EC50 [25]: 18.6 nM; Activity [26]: inactive
9 | Cc1ccc(Oc2ccc(-c3ccn4c(CC5CC5)nnc4c3C(F)(F)F)cc2F)c(C)n1 |  |  |  |  |  |  | 1.3 ×10⁷ /M/min |  | 0.502 h |  |  |  |  | 8.71 nM |  |  |  | 2.57 nM | 2.5 nM | 0.033 min⁻¹ | Activity (Rattus norvegicus [27]): Non-Toxic; Activity (Rattus norvegicus [28]): Active; Drug uptake(free) (Brain): 5 ng/g
10 | Fc1cc(-c2ccn3c(CC4CC4)nnc3c2C(F)(F)F)ccc1Oc1ccnc(C2CC2)c1 |  |  |  |  |  |  | 2.2 ×10⁷ /M/min |  | 0.0883 h |  |  |  |  | 18.6 nM |  |  |  | 3.63 nM | 8.6 nM | 0.189 min⁻¹ | Activity (Rattus norvegicus [27]): Non-Toxic; Activity (Rattus norvegicus [28]): Active; Drug uptake(free) (Brain): 3.5 ng/g
11 | O[C@]1(C2CC2)CC[C@H](Nc2ccc(-c3ccn4c(CC5CC5)nnc4c3C(F)(F)F)cc2Cl)CC1 |  |  |  |  |  |  | 1.4 ×10⁷ /M/min |  | 0.825 h |  |  |  |  | 1.12 nM |  |  |  | 0.891 nM | 1.5 nM | 0.02 min⁻¹ | EC80 [24]: 60 nM; EC50 [25]: 11.2 nM; Activity [29]: Active
